According to ChEMBL document CHEMBL4387722:
pEC50, pIC50: −log10 of the molar value.

Key:
[1] = molecular target: T1, Tyrosine-protein phosphatase non-receptor type 2 (Homo sapiens, UniProt P17706); experiment: Inhibition of human PTPN2 expressed in Escherichia coli Rosetta 2 (DE3) using pNPP as substrate after 45 mins by spectrophotometric method
T1 sequence (P17706 whole entry): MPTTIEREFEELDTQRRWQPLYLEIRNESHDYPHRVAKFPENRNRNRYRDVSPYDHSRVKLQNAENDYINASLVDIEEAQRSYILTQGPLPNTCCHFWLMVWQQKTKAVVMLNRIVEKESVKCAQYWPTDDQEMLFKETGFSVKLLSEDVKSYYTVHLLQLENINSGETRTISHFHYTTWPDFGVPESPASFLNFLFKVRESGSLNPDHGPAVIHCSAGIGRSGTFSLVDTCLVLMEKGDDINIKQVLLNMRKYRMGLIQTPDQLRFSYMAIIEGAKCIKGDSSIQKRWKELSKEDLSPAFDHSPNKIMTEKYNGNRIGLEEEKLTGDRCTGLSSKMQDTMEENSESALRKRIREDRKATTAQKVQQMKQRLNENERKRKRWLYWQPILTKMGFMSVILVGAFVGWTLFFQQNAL

[2] = Selectivity index, ratio of IC50 for human PTPN1 to IC50 for Mycobacterium tuberculosis PtpB
[3] = molecular target: HSP60/HSP10 (Homo sapiens, UniProt P10809); experiment: Inhibition of human HSP60 expressed in Escherichia coli Rosetta 2(DE3)/human HSP10 expressed in Escherichia coli Rosetta 2(DE3) pLysS cells assessed as reduction in HSP60/HSP10-mediated denatured pig heart mitochondrial MDH refolding by measuring MDH enzyme activity using sodium mesoxalate as substrate after 40 to 60 mins by spectrometric analysis
[4] = molecular target: T2, Tyrosine-protein phosphatase non-receptor type 5 (Homo sapiens, UniProt P54829); experiment: Inhibition of human PTPN5 expressed in Escherichia coli Rosetta 2 (DE3) using pNPP as substrate after 45 mins by spectrophotometric method
T2 sequence (P54829 whole entry): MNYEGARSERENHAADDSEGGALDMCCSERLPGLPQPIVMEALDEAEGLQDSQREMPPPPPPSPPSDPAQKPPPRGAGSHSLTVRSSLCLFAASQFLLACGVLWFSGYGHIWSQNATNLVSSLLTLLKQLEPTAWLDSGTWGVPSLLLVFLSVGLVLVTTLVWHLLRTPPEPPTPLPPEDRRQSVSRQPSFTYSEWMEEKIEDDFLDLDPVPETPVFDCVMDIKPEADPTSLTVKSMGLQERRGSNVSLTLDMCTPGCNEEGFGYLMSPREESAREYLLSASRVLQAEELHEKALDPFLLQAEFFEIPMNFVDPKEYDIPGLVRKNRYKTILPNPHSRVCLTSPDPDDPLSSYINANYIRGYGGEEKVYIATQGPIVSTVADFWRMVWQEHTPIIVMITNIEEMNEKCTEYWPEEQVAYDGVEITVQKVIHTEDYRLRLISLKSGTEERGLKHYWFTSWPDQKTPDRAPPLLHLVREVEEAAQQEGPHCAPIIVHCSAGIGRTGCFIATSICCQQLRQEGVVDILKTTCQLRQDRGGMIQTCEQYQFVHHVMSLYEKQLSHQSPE

[5] = Selectivity ratio of IC50 for inhibition of human HSP60 expressed in Escherichia coli Rosetta 2(DE3)/human HSP10 expressed in Rosetta 2(DE3) pLysS cells to IC50 for inhibition of Escherichia coli GroEL expressed in Escherichia coli DH5alpha/Escherichia coli GroES expressed in Escherichia coli BL21 (DE3)
Procedure, shortened: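 Ratio of IC50s from two analogous chaperonin-mediated refolding assays: human HSP60/10 and E. coli GroEL/ES each refold denatured malate dehydrogenase (dMDH). Refolding is followed through the recovered MDH enzymatic activity in a coupled read-out. IC50s come from dose-response testing. GroEL subunits are at 700 nM in the GroEL/ES assay.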

[6] = system: Mycobacterium tuberculosis; experiment: Antitubercular activity against Mycobacterium tuberculosis H37Rv after 5 days; assay type: functional, organism-based; conditions: 120 h
[7] = system: Mycobacterium tuberculosis; experiment: Antitubercular activity against Mycobacterium tuberculosis H37Rv after 5 days at 200 uM relative to control; assay type: functional; conditions: 120 h
Procedure, shortened: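 M. tuberculosis grown in liquid culture with compound at a fixed 200 μM for 5 days. Growth inhibition expressed as percent of control.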

[8] = molecular target: T3, Phosphotyrosine protein phosphatase (Mycobacterium tuberculosis, UniProt A0A045ISB3); experiment: Inhibition of Mycobacterium tuberculosis His-tagged PtpB expressed in Escherichia coli Rosetta 2 (DE3) using pNPP as substrate after 30 mins by spectrophotometric method
T3 sequence (A0A045ISB3 whole entry): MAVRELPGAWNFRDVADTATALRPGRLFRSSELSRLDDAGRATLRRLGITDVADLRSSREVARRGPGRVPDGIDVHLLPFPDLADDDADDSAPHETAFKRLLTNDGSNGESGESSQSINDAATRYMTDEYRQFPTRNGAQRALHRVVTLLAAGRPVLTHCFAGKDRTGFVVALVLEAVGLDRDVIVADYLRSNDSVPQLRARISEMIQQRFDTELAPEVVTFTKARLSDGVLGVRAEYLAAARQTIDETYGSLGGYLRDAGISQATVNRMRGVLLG

[9] = molecular target: T4, E. coli GroEL/ES (Escherichia coli, UniProt P0A6F5); experiment: Inhibition of Escherichia coli GroEL expressed in Escherichia coliDH5alpha/Escherichia coli GroES expressed in Escherichia coli BL21 (DE3) assessed as reduction in GroEL/GroES-mediated denatured pig heart mitochondrial MDH refolding by measuring MDH enzyme activity using sodium mesoxalate as substrate after 20 to 40 mins by spectrometric analysis
[10] = molecular target: T5, Tyrosine-protein phosphatase non-receptor type 1 (Homo sapiens, UniProt P18031); experiment: Inhibition of human PTPN1 expressed in Escherichia coli Rosetta 2 (DE3) using pNPP as substrate after 45 mins by spectrophotometric method
T5 sequence (P18031 whole entry): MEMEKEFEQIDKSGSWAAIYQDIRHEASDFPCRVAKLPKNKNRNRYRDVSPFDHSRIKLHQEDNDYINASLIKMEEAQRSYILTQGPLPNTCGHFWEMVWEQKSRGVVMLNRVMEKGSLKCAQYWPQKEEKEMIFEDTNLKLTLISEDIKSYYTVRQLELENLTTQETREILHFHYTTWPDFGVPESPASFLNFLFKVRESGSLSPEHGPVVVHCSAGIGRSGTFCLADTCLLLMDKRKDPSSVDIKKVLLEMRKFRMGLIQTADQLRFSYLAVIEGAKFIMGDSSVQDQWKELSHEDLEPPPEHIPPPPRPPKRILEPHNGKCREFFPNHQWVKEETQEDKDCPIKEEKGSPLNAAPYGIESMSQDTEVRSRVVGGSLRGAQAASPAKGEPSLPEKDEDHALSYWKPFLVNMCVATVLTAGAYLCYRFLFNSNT

[11] = Cytotoxicity against human HEK293 cells assessed as reduction in cell viability after 48 hrs by Alamar blue assay; assay type: cell-based
Procedure, shortened: (§1)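 Alamar Blue viability read-out. Human liver (THLE-3) and kidney (HEK 293) cells incubated with compound for 48 h. Tested in dose-response to derive CC50.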

[12] = molecular target: T6, Malate dehydrogenase, mitochondrial (Sus scrofa, UniProt P00346); experiment: Inhibition of refolded pig heart mitochondrial MDH preincubated with Escherichia coli GroEL/GroES for 45 mins using sodium mesoxalate as substrate followed by compound addition and measured after 20 to 30 mins by spectrometric analysis
T6 sequence (P00346 whole entry): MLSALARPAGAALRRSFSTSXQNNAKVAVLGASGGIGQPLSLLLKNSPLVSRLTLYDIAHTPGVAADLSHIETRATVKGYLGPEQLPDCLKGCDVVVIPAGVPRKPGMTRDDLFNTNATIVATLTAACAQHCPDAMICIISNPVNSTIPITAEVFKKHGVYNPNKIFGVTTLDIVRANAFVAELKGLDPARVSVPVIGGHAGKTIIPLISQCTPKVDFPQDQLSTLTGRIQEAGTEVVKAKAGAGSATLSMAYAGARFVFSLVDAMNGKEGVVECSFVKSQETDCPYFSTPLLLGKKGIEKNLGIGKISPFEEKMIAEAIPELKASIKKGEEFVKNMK

[13] = Inhibition of refolded rhodanese (unknown origin) preincubated with Escherichia coli GroEL/GroES for 60 mins by measuring rhodanese enzyme activity followed by compound addition by Fe(SCN)3 dye based spectrometric analysis; set-up: species or system Homo sapiens
[14] = Cytotoxicity against human THLE3 cells assessed as reduction in cell viability after 48 hrs by Alamar blue assay; assay type: cell-based; procedure, shortened: as §1
[15] = molecular target: T4, E. coli GroEL/ES; experiment: Inhibition of Escherichia coli GroEL expressed in Escherichia coli DH5alpha/Escherichia coli GroES expressed in Escherichia coli BL21 (DE3) assessed as reduction in GroEL/GroES-mediated denatured rhodanese refolding by measuring rhodanese enzyme activity after 45 mins by Fe(SCN)3 dye based spectrometric analysis

T4 sequence (P0A6F5 whole entry, looked up): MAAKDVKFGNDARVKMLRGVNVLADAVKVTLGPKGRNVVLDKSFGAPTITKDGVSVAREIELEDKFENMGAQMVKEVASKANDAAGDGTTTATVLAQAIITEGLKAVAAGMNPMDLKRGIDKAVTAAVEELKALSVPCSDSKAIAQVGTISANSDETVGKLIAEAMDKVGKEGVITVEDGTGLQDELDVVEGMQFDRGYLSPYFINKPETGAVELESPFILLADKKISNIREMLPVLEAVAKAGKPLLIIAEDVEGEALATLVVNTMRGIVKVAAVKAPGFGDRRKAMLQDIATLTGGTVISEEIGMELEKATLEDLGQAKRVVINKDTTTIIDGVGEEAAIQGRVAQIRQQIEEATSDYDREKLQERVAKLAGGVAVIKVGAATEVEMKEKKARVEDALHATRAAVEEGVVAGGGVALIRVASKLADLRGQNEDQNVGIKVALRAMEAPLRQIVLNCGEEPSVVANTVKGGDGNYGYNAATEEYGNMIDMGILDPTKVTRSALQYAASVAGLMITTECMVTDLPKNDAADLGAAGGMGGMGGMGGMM
Sequence of HSP60/HSP10 (P10809 whole entry): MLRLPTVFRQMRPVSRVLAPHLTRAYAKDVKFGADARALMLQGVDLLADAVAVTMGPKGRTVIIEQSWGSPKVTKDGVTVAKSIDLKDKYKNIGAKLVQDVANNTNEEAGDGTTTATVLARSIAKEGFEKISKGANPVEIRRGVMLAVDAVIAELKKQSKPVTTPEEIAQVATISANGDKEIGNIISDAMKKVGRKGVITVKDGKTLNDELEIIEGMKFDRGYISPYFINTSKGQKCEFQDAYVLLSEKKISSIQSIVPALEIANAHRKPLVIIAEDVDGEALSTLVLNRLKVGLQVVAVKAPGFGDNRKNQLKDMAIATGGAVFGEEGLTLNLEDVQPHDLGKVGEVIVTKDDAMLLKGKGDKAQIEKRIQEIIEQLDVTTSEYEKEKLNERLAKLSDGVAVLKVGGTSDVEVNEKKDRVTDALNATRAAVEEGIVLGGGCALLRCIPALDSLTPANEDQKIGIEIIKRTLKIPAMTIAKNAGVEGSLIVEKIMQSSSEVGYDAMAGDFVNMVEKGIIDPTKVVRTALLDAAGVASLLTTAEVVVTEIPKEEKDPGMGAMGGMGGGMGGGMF
Sequence of HSP60/HSP10 (P61604 whole entry, further chain): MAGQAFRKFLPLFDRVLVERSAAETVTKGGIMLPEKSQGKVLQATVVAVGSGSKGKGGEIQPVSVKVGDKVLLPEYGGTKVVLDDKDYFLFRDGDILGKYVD

Compound	pIC50 [1]	Ratio IC50 [2]	pIC50 [3]	pIC50 [4]	Ratio IC50 [5]	pEC50 [6]	inhibition at 200 µM [7]	pIC50 [8]	pIC50 [9]	pIC50 [10]	CC50 at 48 h [11]	pIC50 [12]	pIC50 [13]	CC50 at 48 h [14]	pIC50 [15]
O=S(=O)(Nc1ccc(-c2nc3cc(NS(=O)(=O)c4ccccc4F)ccc3o2)cc1)c1ccccc1F	4.51	1.6	4.24	4.59	2.9	4.35	54%	4.80	4.70	4.44					
NCc1ccc(S(=O)(=O)Nc2ccc(-c3nc4cc(NS(=O)(=O)c5ccc(Cl)s5)ccc4o3)cc2)cc1	4.04	6.2	4.32	4.12	37	4.59	94%	5.04		4.25					
O=S(=O)(Nc1ccc(-c2nc3cc(NS(=O)(=O)c4ccc(O)cc4)ccc3o2)cc1)c1ccc(O)cc1	4.12	2.3	4.85	4.46	61	4.03	66%	4.92	6.64	4.57					
O=S(=O)(Nc1ccc(-c2nc3cc(NS(=O)(=O)c4cccc(O)c4)ccc3o2)cc1)c1cccc(O)c1	4.08	25	4.77	4.33	18	4.08	80%	5.82	6.01	4.42					
O=S(=O)(Nc1ccc2oc(-c3ccc(NS(=O)(=O)c4ccc(Cl)s4)cc3)nc2c1)c1ccccc1	4.55	1.6	5.05	4.62	1.6	4.40	72%	5.06	5.25	4.85					
NCc1ccc(S(=O)(=O)Nc2ccc3oc(-c4ccc(NS(=O)(=O)c5ccc(Cl)s5)cc4)nc3c2)cc1	4.21	9.5	4.43	4.21	8	4.23	91%	5.36	5.34	4.38					
O=S(=O)(Nc1ccc(-c2nc3cc(NS(=O)(=O)c4ccccc4O)ccc3o2)cc1)c1ccccc1O	4.41	10	4.74	4.60	2.3	4.20	79%	5.64	5.11	4.64					
O=S(=O)(Nc1ccc(-c2nc3cc(NS(=O)(=O)c4ccc(F)cc4)ccc3o2)cc1)c1ccc(F)cc1	4.55	1.3	4.17	4.64	20	4.18	48%	4.74	5.48	4.57					
N#Cc1ccc(S(=O)(=O)Nc2ccc(-c3nc4cc(NS(=O)(=O)c5ccc(C#N)cc5)ccc4o3)cc2)cc1	4.46	2.3	4.31	4.57	1.4	4.37	95%	4.92	4.46	4.43					
O=S(=O)(Nc1ccc2oc(-c3ccc(NS(=O)(=O)c4ccc(Cl)s4)cc3)nc2c1)c1cccs1	4.51	2.5	5.04	4.64	2.3	4.44	52%	5.29	5.40	4.89					
CS(=O)(=O)Nc1ccc(-c2nc3cc(NS(=O)(=O)c4ccc(Cl)s4)ccc3o2)cc1	4.02	1.4	4.37	4.28	3.1	4.18	74%	4.43	4.85	4.28					
O=S(=O)(Nc1ccc2oc(-c3ccc(NS(=O)(=O)c4cccc5nonc45)cc3)nc2c1)c1ccc(Cl)s1	4.55	2.5	4.89	4.62	1.4	4.24	46%	5.23	5.03	4.82					
O=S(=O)(Nc1ccc(-c2nc3cc(NS(=O)(=O)c4cccs4)ccc3o2)cc1)c1cccs1	4.39	2.6	4.40	4.48	7.3	4.47	59%	4.92	5.26	4.51					
O=S(=O)(Nc1ccc(-c2nc3ccccc3o2)cc1)c1ccc(Cl)s1	4.14		4.51	4.19		3.73	70%	4.49	4.28	4.20	> 100 µM	< 4.20	< 4.00	85 µM	3.81
